Key:
A10 [1] = experiment: Percent decrease in fluorescence in a membrane potential assay using the A10 cell line derived from embryonic rat aorta at 0.1 uM; format: functional
How it was run: (§1)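 Postconfluent A10 cells (passage ≤20, grown in DMEM/15% FBS) equilibrated ≥15 min at 37 °C in 5 μM DiBAC₄(3) in EBSS with 20 mM HEPES, pH 7.3. Compound added from 1000X DMSO or water stocks. Fluorescence (ex 488, em 525 nm) imaged every 60 s at 37 °C from a field of about 50 cells and normalized between experiments.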

A10 [2] = experiment: Percent decrease in fluorescence in a membrane potential assay using the A10 cell line derived from embryonic rat aorta at 1.0 uM; format: functional; how it was run: as §1
A10 [3] = experiment: Percent decrease in fluorescence in a membrane potential assay using the A10 cell line derived from embryonic rat aorta at 10.0 uM; format: functional; how it was run: as §1
Rattus norvegicus [4] = experiment: Change in mean arterial pressure in anesthetized female rats at a dose of 0.10 mg/kg and a cumulative dose of 0.14 mg/kg; format: functional, Artery
How it was run: (§2)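 Fasted female Sprague-Dawley rats, 200–250 g, under iv α-chloralose/urethane/pentobarbital anesthesia. Mean arterial pressure recorded continuously through a femoral artery catheter, after 30 min postsurgical equilibration. Compound given iv in 20% DMA/saline as step doses (initial plus three higher) at 20-min intervals. ΔMAP from pretreatment averaged over 4–5 rats per group; vehicle controls pooled n = 6.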

Rattus norvegicus [5] = experiment: Change in mean arterial pressure in anesthetized female rats at a dose of 0.03 mg/kg and a cumulative dose of 0.04 mg/kg; format: functional, Artery; how it was run: as §2
Rattus norvegicus [6] = experiment: Change in heart rate in beats per minute in anesthetized female rats at a dose of 0.10 mg/kg and a cumulative dose of 0.14 mg/kg; format: functional
How it was run: (§3)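 Fasted female Sprague-Dawley rats, 200–250 g, anesthetized iv with α-chloralose 40 mg/kg, urethane 20 mg/kg and pentobarbital 20 mg/kg. Femoral vein cannulated for dosing; heart rate taken by tachograph triggered from the arterial pulse. Rectal temperature kept at 36–38 °C. Drug given iv in 20% DMA/saline as four rising bolus steps 20 min apart. ΔHR from pretreatment is the mean of 4–5 rats.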

Rattus norvegicus [7] = experiment: Change in mean arterial pressure in anesthetized female rats at a dose of 0.01 mg/kg and a cumulative dose of 0.01 mg/kg; format: functional, Artery; how it was run: as §2
Rattus norvegicus [8] = experiment: Change in heart rate in beats per minute in anesthetized female rats at a dose of 0.01 mg/kg and a cumulative dose of 0.01 mg/kg; format: functional; how it was run: as §3
Rattus norvegicus [9] = experiment: Change in heart rate in beats per minute in anesthetized female rats at a dose of 0.03 mg/kg and a cumulative dose of 0.04 mg/kg; format: functional; how it was run: as §3
A10 [10] = experiment: Percent decrease in fluorescence in a membrane potential assay using the A10 cell line derived from embryonic rat aorta at 0.001 uM; format: functional; how it was run: as §1
Rattus norvegicus [11] = experiment: Change in mean arterial pressure in anesthetized female rats at a dose of 0.30 mg/kg and a cumulative dose of 0.44 mg/kg; format: functional, Artery; how it was run: as §2
A10 [12] = experiment: Percent decrease in fluorescence in a membrane potential assay using the A10 cell line derived from embryonic rat aorta at 0.01 uM; format: functional; how it was run: as §1
Rattus norvegicus [13] = experiment: Change in heart rate in beats per minute in anesthetized female rats at a dose of 0.30 mg/kg and a cumulative dose of 0.44 mg/kg; format: functional; how it was run: as §3
Rattus norvegicus [14] = experiment: Change in mean arterial pressure in anesthetized female rats at a dose of 0.030 mg/kg and a cumulative dose of 0.044 mg/kg; format: functional, Artery; how it was run: as §2
Rattus norvegicus [15] = experiment: Change in mean arterial pressure in anesthetized female rats at a dose of 0.003 mg/kg and a cumulative dose of 0.004 mg/kg; format: functional, Artery; how it was run: as §2
Rattus norvegicus [16] = experiment: Change in heart rate in beats per minute in anesthetized female rats at a dose of 0.030 mg/kg and a cumulative dose of 0.044 mg/kg; format: functional; how it was run: as §3
Rattus norvegicus [17] = experiment: Change in heart rate in beats per minute in anesthetized female rats at a dose of 0.001 mg/kg and a cumulative dose of 0.001 mg/kg; format: functional; how it was run: as §3
Rattus norvegicus [18] = experiment: Change in mean arterial pressure in anesthetized female rats at a dose of 0.001 mg/kg and a cumulative dose of 0.001 mg/kg; format: functional, Artery; how it was run: as §2
Rattus norvegicus [19] = experiment: Change in mean arterial pressure in anesthetized female rats at a dose of 0.010 mg/kg and a cumulative dose of 0.014 mg/kg; format: functional, Artery; how it was run: as §2
Rattus norvegicus [20] = experiment: Change in heart rate in beats per minute in anesthetized female rats at a dose of 0.010 mg/kg and a cumulative dose of 0.014 mg/kg; format: functional; how it was run: as §3
Rattus norvegicus [21] = experiment: Change in heart rate in beats per minute in anesthetized female rats at a dose of 0.003 mg/kg and a cumulative dose of 0.004 mg/kg; format: functional; how it was run: as §3

SMILES: CCCSC1=NC(=O)C2(CC(C)(C)Oc3ccc(Br)cc32)N1 (stereo unspecified)
- Decrease (A10 [1]): 6%
- Decrease (A10 [2]): 15%

SMILES: CCCNC1=NC(=O)C2(CC(C)(C)Oc3ccccc32)N1 (stereo unspecified)
- Decrease (A10 [2]): 7%

SMILES: CSC1=NC(=O)C2(CC(C)(C)Oc3ccccc32)N1 (stereo unspecified)
- Decrease (A10 [3]): <5%

SMILES: CC(C)NC1=NC(=O)C2(CC(C)(C)Oc3ccc(F)cc32)N1 (stereo unspecified)
- Decrease (A10 [3]): 22%
- Decrease (A10 [2]): 5%

SMILES: CCSC1=NC(=O)C2(CC(C)(C)Oc3ccc(C#N)cc32)N1 (stereo unspecified)
- Decrease (A10 [3]): 24%
- Decrease (A10 [2]): 6%

SMILES: CSC1=NC(=O)C2(CC(C)(C)Oc3ccc(Br)cc32)N1 (stereo unspecified)
- Decrease (A10 [1]): 6%
- Decrease (A10 [2]): 27%

SMILES: CSC1=NC(=O)C2(CC(C)(C)Oc3ccc(C#N)cc32)N1 (stereo unspecified)
- Decrease (A10 [3]): 25%
- Decrease (A10 [2]): 5%

SMILES: CCSC1=NC(=O)C2(CC(C)(C)Oc3ccc(Br)cc32)N1 (stereo unspecified)
- Decrease (A10 [1]): 18%
- Delta MAP (Rattus norvegicus [4]): -21.5 mmHg
- Delta MAP (Rattus norvegicus [5]): -16.3 mmHg
- Delta HR (Rattus norvegicus [6]): 16.5 beats min-1
- Delta MAP (Rattus norvegicus [7]): -2.5 mmHg
- Delta HR (Rattus norvegicus [8]): 15.5 beats min-1
- Delta HR (Rattus norvegicus [9]): 29 beats min-1
- Decrease (A10 [10]): 7%
- Delta MAP (Rattus norvegicus [11]): -25 mmHg
- Decrease (A10 [12]): 11%
- Delta HR (Rattus norvegicus [13]): 17.5 beats min-1

SMILES: CCOC1=NC(=O)C2(CC(C)(C)Oc3ccc(F)cc32)N1 (stereo unspecified)
- Decrease (A10 [3]): 13%
- Decrease (A10 [2]): <5%

SMILES: CCCSC1=NC(=O)C2(CC(C)(C)Oc3ccc(C#N)cc32)N1 (stereo unspecified)
- Decrease (A10 [1]): <5%
- Decrease (A10 [2]): 17%

SMILES: CC(C)NC1=NC(=O)C2(CC(C)(C)Oc3ccc(Br)cc32)N1 (stereo unspecified)
- Decrease (A10 [1]): 5%
- Decrease (A10 [2]): 22%

SMILES: CCCNC1=NC(=O)C2(CC(C)(C)Oc3ccc(C#N)cc32)N1 (stereo unspecified)
- Decrease (A10 [1]): 21%
- Delta MAP (Rattus norvegicus [4]): -66.2 mmHg
- Delta MAP (Rattus norvegicus [5]): -50.8 mmHg
- Delta HR (Rattus norvegicus [6]): 29.8 beats min-1
- Delta MAP (Rattus norvegicus [7]): -23.6 mmHg
- Decrease (A10 [2]): 27%
- Delta HR (Rattus norvegicus [8]): 13.8 beats min-1
- Delta HR (Rattus norvegicus [9]): 19.2 beats min-1
- Delta MAP (Rattus norvegicus [11]): -70 mmHg
- Decrease (A10 [12]): <5%
- Delta HR (Rattus norvegicus [13]): 39.2 beats min-1

SMILES: CCNC1=NC(=O)C2(CC(C)(C)Oc3ccc([N+](=O)[O-])cc32)N1 (stereo unspecified)
- Decrease (A10 [1]): 28%
- Decrease (A10 [10]): 9%
- Decrease (A10 [12]): 13%

SMILES: CCNC1=NC(=O)C2(CC(C)(C)Oc3ccc(Br)cc32)N1 (stereo unspecified)
- Decrease (A10 [1]): 26%
- Decrease (A10 [2]): 19%

SMILES: CCOC1=NC(=O)C2(CC(C)(C)Oc3ccccc32)N1 (stereo unspecified)
- Decrease (A10 [3]): <5%

SMILES: CNC1=NC(=O)C2(CC(C)(C)Oc3ccc([N+](=O)[O-])cc32)N1 (stereo unspecified)
- Decrease (A10 [1]): 38%
- Decrease (A10 [10]): <5%
- Decrease (A10 [12]): 15%

SMILES: CSC1=NC(=O)C2(CC(C)(C)Oc3ccc([N+](=O)[O-])cc32)N1 (stereo unspecified)
- Decrease (A10 [1]): 11%
- Decrease (A10 [2]): 16%
- Decrease (A10 [12]): 8%

SMILES: CNC1=NC(=O)C2(CC(C)(C)Oc3ccc(Br)cc32)N1 (stereo unspecified)
- Decrease (A10 [1]): 22%
- Decrease (A10 [2]): 17%

SMILES: CCCNC1=NC(=O)C2(CC(C)(C)Oc3ccc(Br)cc32)N1 (stereo unspecified)
- Decrease (A10 [1]): 28%
- Delta MAP (Rattus norvegicus [4]): -70.1 mmHg
- Delta MAP (Rattus norvegicus [5]): -56.7 mmHg
- Delta HR (Rattus norvegicus [6]): 46.3 beats min-1
- Delta MAP (Rattus norvegicus [7]): -25.6 mmHg
- Delta HR (Rattus norvegicus [8]): 44.9 beats min-1
- Delta HR (Rattus norvegicus [9]): 25.6 beats min-1
- Delta MAP (Rattus norvegicus [11]): -70.6 mmHg
- Decrease (A10 [12]): 12%
- Delta HR (Rattus norvegicus [13]): 92.8 beats min-1

SMILES: CNC1=NC(=O)C2(CC(C)(C)Oc3ccc(F)cc32)N1 (stereo unspecified)
- Decrease (A10 [3]): 14%
- Decrease (A10 [2]): 11%

SMILES: CCCNC1=NC(=O)C2(CC(C)(C)Oc3ccc(F)cc32)N1 (stereo unspecified)
- Decrease (A10 [1]): 10%
- Decrease (A10 [2]): 17%

SMILES: CSC1=NC(=O)C2(CC(C)(C)Oc3ccc(F)cc32)N1 (stereo unspecified)
- Decrease (A10 [3]): 27%
- Decrease (A10 [2]): 9%

SMILES: CC(C)NC1=NC(=O)C2(CC(C)(C)Oc3ccccc32)N1 (stereo unspecified)
- Decrease (A10 [3]): 13%

SMILES: CC1(C)Oc2ccc(C#N)cc2C(N2CCCC2=O)C1O (stereo unspecified) [CROMAKALIM]
- Decrease (A10 [1]): <5%
- Delta MAP (Rattus norvegicus [4]): -36.1 mmHg
- Delta MAP (Rattus norvegicus [5]): -22.6 mmHg
- Delta HR (Rattus norvegicus [6]): 65.6 beats min-1
- Delta MAP (Rattus norvegicus [7]): -14.7 mmHg
- Decrease (A10 [2]): 22%
- Delta HR (Rattus norvegicus [8]): 33.8 beats min-1
- Delta HR (Rattus norvegicus [9]): 53.4 beats min-1
- Delta MAP (Rattus norvegicus [11]): -52.7 mmHg
- Delta HR (Rattus norvegicus [13]): 63 beats min-1

SMILES: CC(C)(C)CNC1=NC(=O)C2(CC(C)(C)Oc3ccccc32)N1 (stereo unspecified)
- Decrease (A10 [3]): 7%

SMILES: CNC1=NC(=O)C2(CC(C)(C)Oc3ccc(C#N)cc32)N1 (stereo unspecified)
- Decrease (A10 [1]): <5%
- Decrease (A10 [2]): 19%

SMILES: CCNC1=NC(=O)C2(CC(C)(C)Oc3ccc(C#N)cc32)N1 (stereo unspecified)
- Decrease (A10 [1]): 8%
- Decrease (A10 [2]): 25%

SMILES: CC(C)NC1=NC(=O)C2(CC(C)(C)Oc3ccc(C#N)cc32)N1 (stereo unspecified)
- Decrease (A10 [1]): <5%
- Decrease (A10 [2]): 10%

SMILES: CCOC1=NC(=O)C2(CC(C)(C)Oc3ccc(Br)cc32)N1 (stereo unspecified)
- Decrease (A10 [1]): 5%
- Decrease (A10 [2]): 20%

SMILES: CCCNC1=NC(=O)C2(CC(C)(C)Oc3ccc([N+](=O)[O-])cc32)N1 (stereo unspecified)
- Decrease (A10 [1]): 28%
- Delta MAP (Rattus norvegicus [14]): -72 mmHg
- Delta MAP (Rattus norvegicus [15]): -51.3 mmHg
- Delta HR (Rattus norvegicus [16]): 31.8 beats min-1
- Delta HR (Rattus norvegicus [17]): 6.8 beats min-1
- Delta MAP (Rattus norvegicus [18]): -19.8 mmHg
- Delta MAP (Rattus norvegicus [19]): -66 mmHg
- Delta HR (Rattus norvegicus [20]): 3.8 beats min-1
- Decrease (A10 [10]): 8%
- Delta HR (Rattus norvegicus [21]): 3.3 beats min-1
- Decrease (A10 [12]): 19%

SMILES: CCNC1=NC(=O)C2(CC(C)(C)Oc3ccc(F)cc32)N1 (stereo unspecified)
- Decrease (A10 [1]): 19%
- Delta MAP (Rattus norvegicus [4]): -28 mmHg
- Delta MAP (Rattus norvegicus [5]): -10.7 mmHg
- Delta HR (Rattus norvegicus [6]): 38 beats min-1
- Delta MAP (Rattus norvegicus [7]): -7.1 mmHg
- Decrease (A10 [2]): 24%
- Delta HR (Rattus norvegicus [8]): -0.4 beats min-1
- Delta HR (Rattus norvegicus [9]): 1.7 beats min-1
- Delta MAP (Rattus norvegicus [11]): -44.6 mmHg
- Delta HR (Rattus norvegicus [13]): 45.6 beats min-1

Source: ChEMBL document CHEMBL1127018, “Synthesis and biological activity of spirocyclic benzopyran imidazolone potassium channel openers” (1993)
